Laboratory results reported in ChEMBL document CHEMBL5705890, “Antitumor activity of an allosteric inhibitor of centromere-associated protein-E” (Proc Natl Acad Sci U S A, 2010).

Key:
Format in all cases: functional
[1] = test system: HCT-116; test: Antitumor activity against human HCT-116 cells in xenograft model assessed as difference between median time to endpoint time of treated versus control group at 62.5 mg/kg
[2] = Anticancer activity against human BM-1604 cells assessed as cell growth inhibition measured after 72 hrs by DAPI staining based analysis
Outline: (§1)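 Cells were seeded, and DNA content at 24 h after seeding (T0) was read by imaging of fixed, DAPI-stained cells. Cells were then exposed to a range of drug concentrations for a further 72 h (T72) and DNA content was read again. T72 values were normalized to T0, and GI50 was taken from curve fits as the concentration giving 50% growth inhibition relative to T0 and Ymax.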

[3] = Anticancer activity against human C32TG cells assessed as cell doubling measured for 72 hrs by DAPI staining based analysis
[4] = test system: KATO III stomach cancer cell line; test: Anticancer activity against human KATO III stomach cancer cell line cells assessed as cell growth inhibition measured after 72 hrs by DAPI staining based analysis
[5] = test system: NCI-H2171; test: Anticancer activity against human NCI-H2171 cells assessed as cell growth inhibition measured after 72 hrs by DAPI staining based analysis
[6] = Anticancer activity against human SW579 cells assessed as cell doubling measured for 72 hrs by DAPI staining based analysis
[7] = test system: Caov-3 cell line; test: Anticancer activity against human Caov-3 cells assessed as cell growth inhibition measured after 72 hrs by DAPI staining based analysis
Outline: (§2)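 Cells seeded, DAPI-stained DNA content of fixed cells read by imaging 24 h after seeding (T0), and again after a further 72 h exposure to a range of drug concentrations (T72). T72 values were normalized to T0. Curve fits gave the concentration producing 50% growth inhibition relative to T0 and Ymax (GI50).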

[8] = test system: NCI-H1299; test: Anticancer activity against human NCI-H1299 cells assessed as cell growth inhibition measured after 72 hrs by DAPI staining based analysis
[9] = test system: RKO; test: Anticancer activity against human RKO cells assessed as cell doubling measured for 72 hrs by DAPI staining based analysis
[10] = Anticancer activity against human UM-SCC-12 cells assessed as cell doubling measured for 72 hrs by DAPI staining based analysis
[11] = test system: SNB-19; test: Anticancer activity against human SNB-19 cells assessed as cell growth inhibition measured after 72 hrs by DAPI staining based analysis
[12] = Anticancer activity against human BC1 cells assessed as cell doubling measured for 72 hrs by DAPI staining based analysis
[13] = test system: SNU-398; test: Anticancer activity against human SNU-398 cells assessed as cell growth inhibition measured after 72 hrs by DAPI staining based analysis
[14] = test system: SK-MEL-28; test: Anticancer activity against human SK-MEL-28 cells assessed as cell doubling measured for 72 hrs by DAPI staining based analysis
[15] = test system: MC-CAR; test: Anticancer activity against human MC-CAR cells assessed as cell doubling measured for 72 hrs by DAPI staining based analysis
[16] = test system: SK-N-DZ; test: Anticancer activity against human SK-N-DZ cells assessed as cell doubling measured for 72 hrs by DAPI staining based analysis
[17] = test system: BPH-1; test: Anticancer activity against human BPH-1 cells assessed as cell growth inhibition measured after 72 hrs by DAPI staining based analysis; outline: as §1
[18] = test system: HT-29; test: Anticancer activity against human HT-29 cells assessed as cell doubling measured for 72 hrs by DAPI staining based analysis
[19] = test system: SCC-25; test: Anticancer activity against human SCC-25 cells assessed as cell growth inhibition measured after 72 hrs by DAPI staining based analysis
[20] = test system: COLO 205; test: Anticancer activity against human COLO 205 cells assessed as cell doubling measured for 72 hrs by DAPI staining based analysis
[21] = test system: OVCAR-3; test: Anticancer activity against human OVCAR-3 cells assessed as cell growth inhibition measured after 72 hrs by DAPI staining based analysis
[22] = test system: MX1; test: Antitumor activity against human MX1 cells in xenograft model assessed as tumor growth delay at 62.5 mg/kg relative to control
[23] = test system: SNU1; test: Anticancer activity against human SNU1 cells assessed as cell growth inhibition measured after 72 hrs by DAPI staining based analysis
[24] = test system: COLO 320DM; test: Anticancer activity against human COLO 320DM cells assessed as cell growth inhibition measured after 72 hrs by DAPI staining based analysis; outline: as §1
[25] = test system: NCI-H460; test: Anticancer activity against human NCI-H460 cells assessed as cell growth inhibition measured after 72 hrs by DAPI staining based analysis
[26] = test system: COLO 205; test: Antitumor activity against human COLO 205 cells in xenograft model assessed as tumor growth delay at 62.5 mg/kg relative to control
[27] = test system: IGROV-1; test: Anticancer activity against human IGROV-1 cells assessed as cell growth inhibition measured after 72 hrs by DAPI staining based analysis
[28] = test system: COLO 201; test: Anticancer activity against human COLO201 cells assessed as cell growth inhibition measured after 72 hrs by DAPI staining based analysis; outline: as §2
[29] = test system: FaDu; test: Anticancer activity against human FaDu cells assessed as cell growth inhibition measured after 72 hrs by DAPI staining based analysis; outline: as §2
[30] = test system: A673; test: Anticancer activity against human A673 cells assessed as cell doubling measured for 72 hrs by DAPI staining based analysis
[31] = test system: CCF-STTG1; test: Anticancer activity against human CCF-STTG1 cells assessed as cell doubling measured for 72 hrs by DAPI staining based analysis
Outline: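 Cell-growth inhibition in 384-well plates. DNA content of fixed cells stained with DAPI was read by automated imaging 24 h after seeding (T0) and again after a further 72 h exposure to varying drug concentrations (T72). T72 values were normalized to T0, and curves were fitted to give the concentration causing 50% growth inhibition relative to T0 and Ymax (GI50).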

[32] = test system: DU-145; test: Anticancer activity against human DU-145 cells assessed as cell doubling measured for 72 hrs by DAPI staining based analysis
[33] = test system: SiHa; test: Anticancer activity against human SiHa cells assessed as cell doubling measured for 72 hrs by DAPI staining based analysis
[34] = test system: MDA-MB-468; test: Anticancer activity against human MDA-MB-468 cells assessed as cell growth inhibition measured after 72 hrs by DAPI staining based analysis
[35] = test system: 639-V; test: Anticancer activity against human 639-V cells assessed as cell growth inhibition measured after 72 hrs by DAPI staining based analysis
Outline: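 Cells were seeded and, after 24 h, DNA content was read as T0. Cells were then exposed to varying drug concentrations for a further 72 h (T72). Fixed cells were DAPI-stained and DNA content measured by automated imaging. T72 values were normalized to T0. GI50 is the concentration giving 50% growth inhibition between T0 and Ymax, obtained by curve fitting.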

[36] = test system: HuP-T4; test: Anticancer activity against human HuP-T4 cells assessed as cell growth inhibition measured after 72 hrs by DAPI staining based analysis
[37] = test system: RXF 393; test: Anticancer activity against human RXF 393 cells assessed as cell growth inhibition measured after 72 hrs by DAPI staining based analysis
[38] = test system: 5637; test: Anticancer activity against human 5637 cells assessed as cell doubling measured for 72 hrs by DAPI staining based analysis

In the case of CC(C)Oc1ccc(C(=O)N[C@H](CNC(=O)CN(C)C)Cc2ccc(-c3cn4cccc([C@H](C)O)c4n3)cc2)cc1Cl [GSK-923295A], the Time [1] is reported as -2.8 days, the GI50 [2] is reported as 40 nM and the Activity [3] is reported as 1.21. It also gave a GI50 [4] of 79 nM, a GI50 [5] of 24 nM and an Activity [6] of 1.41. For the same compound, the GI50 [7] was 33 nM, the GI50 [8] was 52 nM and the Activity [9] was 4.17. For the same compound, the Activity [10] was 1.78, the GI50 [11] was 28 nM and the Activity [12] was 3.65. It also gave a GI50 [13] of 27 nM, an Activity [14] of 2.43 and an Activity [15] of 2.03. The Activity [16] was 1.81, the GI50 [17] was 52 nM and the Activity [18] was 4.33. The GI50 [19] was 23 nM, the Activity [20] was 3.3 and the GI50 [21] was 42 nM. The Activity [22] was 5%, the GI50 [23] was over 10000 nM and the GI50 [24] was 306 nM. The GI50 [25] was 29 nM, the Activity [26] was 122% and the GI50 [27] was 31 nM. The GI50 [28] was 24 nM, the GI50 [29] was 32 nM and the Activity [30] was 2. For the same compound, the Activity [31] was 1.2, the Activity [32] was 2.25 and the Activity [33] was 2.36. For the same compound, the GI50 [34] was 25 nM, the GI50 [35] was 27 nM and the GI50 [36] was 158 nM. For the same compound, the GI50 [37] was 32 nM and the Activity [38] was 1.43.
